The species named for experiment [1] is Callithrix jacchus. Description: Inhibition of mormoset placenta cytosolic 17betaHSD1 using [3H]E1 as substrate at 50 nM after 10 mins by radioflow detection assay.
For experiment [2], the species on record is Callithrix jacchus. Briefly: Inhibition of mormoset placenta microsomal 17betaHSD2 using [3H]E2 as substrate at 50 nM after 20 mins by radioflow detection assay.
Experiment [3] concerns the target T1, Estradiol 17-beta-dehydrogenase 2 (Mus musculus) (UniProt P51658).
T1 sequence (whole entry): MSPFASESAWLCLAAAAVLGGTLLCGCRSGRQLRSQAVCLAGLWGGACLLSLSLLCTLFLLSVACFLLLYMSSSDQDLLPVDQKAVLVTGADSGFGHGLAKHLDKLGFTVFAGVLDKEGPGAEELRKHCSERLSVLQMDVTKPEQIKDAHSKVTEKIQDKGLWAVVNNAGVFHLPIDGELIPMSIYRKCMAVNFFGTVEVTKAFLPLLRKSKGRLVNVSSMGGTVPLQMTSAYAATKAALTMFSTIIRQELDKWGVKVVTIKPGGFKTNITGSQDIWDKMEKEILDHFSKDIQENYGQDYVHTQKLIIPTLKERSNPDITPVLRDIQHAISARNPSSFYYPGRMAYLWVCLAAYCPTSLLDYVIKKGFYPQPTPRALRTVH
Briefly: Inhibition of mouse liver microsomal 17betaHSD2 using [3H]E2 as substrate.

Experiment [4] concerns the target T2, 17-beta-hydroxysteroid dehydrogenase type 1 (Homo sapiens, UniProt P14061).
T2 sequence (P14061 whole entry): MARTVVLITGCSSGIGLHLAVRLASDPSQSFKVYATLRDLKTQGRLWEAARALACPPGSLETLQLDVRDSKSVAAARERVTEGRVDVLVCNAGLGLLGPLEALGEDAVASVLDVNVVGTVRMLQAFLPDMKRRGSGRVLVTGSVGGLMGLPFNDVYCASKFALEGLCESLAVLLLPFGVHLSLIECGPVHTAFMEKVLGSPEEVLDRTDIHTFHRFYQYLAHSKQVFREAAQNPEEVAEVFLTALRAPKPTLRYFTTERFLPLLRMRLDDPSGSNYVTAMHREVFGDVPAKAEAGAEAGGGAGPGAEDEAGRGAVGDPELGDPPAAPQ
Description: Inhibition of 17betaHSD1 in human T47D cells using [3H]E1 as substrate incubated for 30 mins prior to substrate addition measured after 30 mins by radioflow detection assay. It is filed as cell-based. An outline of the steps: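 T47D cells kept in RPMI 1640 with 10% FCS, glutamine, insulin-zinc, pyruvate, antibiotics. Seeded at 5 × 10^5 cells/well in DMEM with FCS, switched to serum-free DMEM after 24 h. Compound added in DMSO (1% final), 30 min preincubation at 37 °C, 5% CO2. Then unlabeled + [3H]-E1 (50 nM final) for 30 min. Steroids extracted into diethylether. Mean of three determinations.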

The target of experiment [5] is T2, 17-beta-hydroxysteroid dehydrogenase type 1. Description: Inhibition of human placenta cytosolic 17betaHSD1 using [3H]E1 as substrate after 10 mins by radioflow detection assay. An outline of the steps: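 Cytosolic 17β-HSD1 from fresh human placenta, obtained by ammonium sulfate precipitation. Incubated at 37 °C in 50 mM phosphate buffer with 20% glycerol and EDTA, with NADH 500 μM and compound (DMSO 1% final). Started with unlabeled + [3H]-E1 (500 nM final), stopped after 10 min with HgCl2, ether-extracted. E1/E2 quantified by radioflow HPLC as % conversion. At least three independent experiments.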

Experiment [6] addresses Estrogen receptor beta (Homo sapiens) (UniProt Q92731). Briefly: Relative binding affinity to human recombinant ERbeta receptor using [3H]E2 as substrate after 1 hr by liquid scintillation counting relative to E2. In short, it runs like this:
(§1)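 Recombinant human ERα or ERβ (0.25 pmol) incubated 1 h at rt with [3H]-E2 (10 nM) and compound in DMSO (5% final). Nonspecific binding defined with diethylstilbestrol 10 μM. Bound complex captured on hydroxyapatite, washed, resuspended in ethanol, counted by liquid scintillation. Concentrations displacing 50% of bound label compared with E2, which is set at 100%.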

Experiment [7] deals with T3, 17-beta-hydroxysteroid dehydrogenase type 1 (Mus musculus) (UniProt P51656).
T3 sequence (whole entry): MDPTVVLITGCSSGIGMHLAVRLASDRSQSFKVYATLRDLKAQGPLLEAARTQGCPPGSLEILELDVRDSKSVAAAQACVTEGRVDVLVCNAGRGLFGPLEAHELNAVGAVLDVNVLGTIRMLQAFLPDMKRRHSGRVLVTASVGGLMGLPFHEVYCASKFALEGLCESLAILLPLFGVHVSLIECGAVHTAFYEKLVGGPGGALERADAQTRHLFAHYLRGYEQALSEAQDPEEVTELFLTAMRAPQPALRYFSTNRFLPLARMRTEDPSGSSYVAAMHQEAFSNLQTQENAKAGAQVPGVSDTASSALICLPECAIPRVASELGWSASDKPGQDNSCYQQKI
Briefly: Inhibition of mouse liver cytosolic 17betaHSD1 using [3H]E1 as substrate.

Experiment [8] deals with T4, 17-beta-hydroxysteroid dehydrogenase type 2 (Homo sapiens, UniProt P37059).
T4 sequence (P37059 whole entry): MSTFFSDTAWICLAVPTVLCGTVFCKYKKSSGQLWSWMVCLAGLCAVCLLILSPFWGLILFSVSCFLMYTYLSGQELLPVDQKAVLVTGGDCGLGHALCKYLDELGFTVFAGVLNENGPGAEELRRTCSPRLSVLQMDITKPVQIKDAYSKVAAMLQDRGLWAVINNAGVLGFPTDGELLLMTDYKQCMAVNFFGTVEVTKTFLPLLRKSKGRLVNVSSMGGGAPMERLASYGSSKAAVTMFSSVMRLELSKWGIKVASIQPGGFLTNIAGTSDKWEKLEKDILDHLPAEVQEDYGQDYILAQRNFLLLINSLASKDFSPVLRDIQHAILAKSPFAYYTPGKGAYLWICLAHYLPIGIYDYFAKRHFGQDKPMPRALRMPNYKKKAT
Briefly: Inhibition of human placenta microsomal 17betaHSD2 using [3H]E2 as substrate after 20 mins by radioflow detection assay. An outline of the steps: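 Microsomal (pellet) fraction of fresh human placenta incubated with NAD+ 1500 μM, compound, and unlabeled + [3H]-E2 (500 nM final) for 20 min at 37 °C. Stopped with 1 mM HgCl2, ether-extracted. Steroids separated by HPLC with radioflow detection, conversion computed. Mean of three determinations.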

Experiment [9] deals with T5, Estrogen receptor (Homo sapiens) (UniProt P03372).
T5 sequence (whole entry): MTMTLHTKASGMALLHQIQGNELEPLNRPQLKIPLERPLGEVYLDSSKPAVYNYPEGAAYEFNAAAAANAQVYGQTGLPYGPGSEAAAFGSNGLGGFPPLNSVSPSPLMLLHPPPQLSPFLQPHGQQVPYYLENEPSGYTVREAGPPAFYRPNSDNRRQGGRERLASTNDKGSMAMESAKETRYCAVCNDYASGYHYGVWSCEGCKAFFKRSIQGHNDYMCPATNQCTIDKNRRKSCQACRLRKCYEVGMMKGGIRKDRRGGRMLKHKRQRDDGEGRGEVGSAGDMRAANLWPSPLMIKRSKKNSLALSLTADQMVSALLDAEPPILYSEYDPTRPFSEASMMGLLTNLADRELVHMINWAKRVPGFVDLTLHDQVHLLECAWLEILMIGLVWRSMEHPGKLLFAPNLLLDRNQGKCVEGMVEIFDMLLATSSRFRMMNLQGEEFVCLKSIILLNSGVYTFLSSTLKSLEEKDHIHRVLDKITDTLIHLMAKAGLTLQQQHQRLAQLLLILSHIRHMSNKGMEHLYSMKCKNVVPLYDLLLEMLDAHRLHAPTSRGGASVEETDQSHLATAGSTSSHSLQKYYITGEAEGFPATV
Briefly: Relative binding affinity to human recombinant ERalpha receptor using [3H]E2 as substrate after 1 hr by liquid scintillation counting relative to E2. In short, it runs like this:
as §1

For experiment [10], the target named is T6, 17-beta-hydroxysteroid dehydrogenase type 1 (Homo sapiens) (UniProt P14061).
T6 sequence (whole entry): T2 sequence (P14061 whole entry)
Description: Inhibition of human placenta cytosolic 17betaHSD1 using [3H]E1 as substrate at 10 nM after 10 mins by radioflow detection assay.

Activity calls are given as the source filed them. The rule behind the calls is not given here.

Sequence of Estrogen receptor beta (Homo sapiens) (Q92731 whole entry): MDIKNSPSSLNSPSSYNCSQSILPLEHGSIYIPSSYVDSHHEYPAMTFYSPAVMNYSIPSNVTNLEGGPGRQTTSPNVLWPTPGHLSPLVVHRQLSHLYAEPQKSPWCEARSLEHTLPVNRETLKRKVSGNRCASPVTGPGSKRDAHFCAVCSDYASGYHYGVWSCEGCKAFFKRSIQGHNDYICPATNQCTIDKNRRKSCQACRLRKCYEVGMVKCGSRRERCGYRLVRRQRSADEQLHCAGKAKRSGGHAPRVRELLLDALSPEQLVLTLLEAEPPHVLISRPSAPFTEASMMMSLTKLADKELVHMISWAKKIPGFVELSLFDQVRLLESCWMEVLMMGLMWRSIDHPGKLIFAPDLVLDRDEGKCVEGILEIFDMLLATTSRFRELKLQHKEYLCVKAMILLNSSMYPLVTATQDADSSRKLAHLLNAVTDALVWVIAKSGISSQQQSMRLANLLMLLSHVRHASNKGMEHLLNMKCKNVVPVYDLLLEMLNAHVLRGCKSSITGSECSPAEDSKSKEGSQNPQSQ

For `O=S(=O)(Nc1cccc(-c2c(O)ccc3cc(-c4cccc(O)c4)ccc23)c1)c1cccc(O)c1`, the inhibition is 20% in the experiment listed under Callithrix jacchus [1] and under 10% in the experiment listed under Callithrix jacchus [2]. Further, the inhibition entry in experiment [3] is “Active”. In addition, the IC50 in experiment [4] amounted to 701 nM; in experiment [5], 14 nM; in experiment [8], 999 nM. For the same compound, the RBA in [6] and in experiment [9] was under 0.1% each time. Moreover, the inhibition result in experiment [7] is “inactive”.
On to `O=S(=O)(Nc1cccc(-c2c(O)ccc3cc(-c4cccc(O)c4)ccc23)c1)c1ccccc1`, for which the values for the inhibition (in the experiment filed under Callithrix jacchus [1]; in the experiment filed under Callithrix jacchus [2]; in experiment [10]) were 19%, under 10% and over 30%, respectively. In [3], the inhibition result is “Active”. For the same compound, the IC50 in experiment [4] stood at 196 nM; in experiment [5], 15 nM; in [8] it was 403 nM. For the same compound, the RBA in experiment [6] and in experiment [9] was under 0.1% throughout. In addition, in experiment [7], the inhibition result was “inactive”.
In the case of `N#Cc1ccccc1S(=O)(=O)Nc1cccc(-c2c(O)ccc3cc(-c4cccc(O)c4)ccc23)c1`, the inhibition in the experiment listed under Callithrix jacchus [1] is 43%; in the experiment listed under Callithrix jacchus [2], 35%; in experiment [10], over 30%. Further, the inhibition result in [3] is “Active”. Also, the IC50 in experiment [4] was found to be 157 nM; in experiment [5] it was 14 nM; in [8], 439 nM. In addition, the RBA in experiment [6] and in experiment [9] was under 0.1% in each case. For the same compound, the inhibition result in experiment [7] was “inactive”.
As to `O=[N+]([O-])c1ccc(S(=O)(=O)Nc2cccc(-c3c(O)ccc4cc(-c5cccc(O)c5)ccc34)c2)cc1`, the inhibition in the experiment listed under Callithrix jacchus [1] is 28%; in the experiment listed under Callithrix jacchus [2] it was 13%; in experiment [10], over 30%. For the same compound, the IC50 was 753 nM in [4], 49 nM in experiment [5] and 1060 nM in experiment [8]. The RBA in experiment [6] and in experiment [9] was under 0.1% in each case.
For `O=[N+]([O-])c1ccccc1S(=O)(=O)Nc1cccc(-c2c(O)ccc3cc(-c4cccc(O)c4)ccc23)c1`, the inhibition is under 10% in the experiment filed under Callithrix jacchus [1], 21% in the experiment filed under Callithrix jacchus [2] and over 30% in [10]. In addition, the IC50 in experiment [4] amounted to 462 nM; in experiment [5], 17 nM; in [8], 238 nM. In addition, the RBA in [6] and in experiment [9] was under 0.1% in each case.
Consider `O=S(=O)(CC(F)(F)F)Nc1cccc(-c2c(O)ccc3cc(-c4cccc(O)c4)ccc23)c1`, for which the inhibition in the experiment filed under Callithrix jacchus [1] is 17%; in the experiment listed under Callithrix jacchus [2], 32%; in [10], over 30%. In [3], the inhibition entry is “Active”. Also, the IC50 in [4] was 246 nM; in experiment [5] it was 32 nM; in experiment [8] it was 1210 nM. Also, the RBA in experiment [6] and in experiment [9] was under 0.1% in each case. The inhibition result in [7] is “inactive”.
As to `O=S(=O)(Nc1cccc(-c2c(O)ccc3cc(-c4cccc(O)c4)ccc23)c1)c1cc(F)c(Br)cc1F`, the inhibition in the experiment filed under Callithrix jacchus [1] was 14%; in the experiment filed under Callithrix jacchus [2], 17%; in [10] it was over 30%. In addition, the IC50 in experiment [4] was determined as 646 nM; in [5] it was 46 nM; in experiment [8], 223 nM. For the same compound, the RBA in experiment [6] and in experiment [9] was under 0.1% in each case.

Values taken from ChEMBL document CHEMBL2040729, “Lead optimization of 17β-HSD1 inhibitors of the (hydroxyphenyl)naphthol sulfonamide type for the treatment of endometriosis” (J Med Chem, 2012).
